The results in this text go back to ChEMBL document CHEMBL1154601, “A new series of amodiaquine analogues modified in the basic side chain with in vitro antileishmanial and antiplasmodial activity” (Eur J Med Chem, 2009).

The test system of experiment [1] is Plasmodium falciparum. Put plainly: Antimalarial activity against chloroquine-resistant Plasmodium falciparum K1 assessed as inhibition of parasite growth after 48 hrs by [3H]hypoxanthine reuptake assay. It counts as functional, organism-based. Put shortly:
(§1)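 Synchronised ring-stage cultures at 1% parasitemia, 5% hematocrit, in RPMI 1640 at 37°C, 5% CO2; top final test concentration 30 µg/mL. After 24 h, (3H)-hypoxanthine (0.2 µCi/well) was added, followed by a further 48 h incubation. Plates were freeze/thawed and harvested, and uptake was counted by scintillation. IC50 came from sigmoidal regression as the mean of at least three determinations.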

The subject of another experiment is KB. In words: Cytotoxicity against human KB cells after 72 hrs by Alamar blue assay. It is filed as cell-based. The method in brief:
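Monolayers grown in RPMI 1640 + 10% heat-inactivated FCS at 37°C, 5% CO2. After 72 h compound exposure, Alamar Blue added and incubated a further 2-4 h. Fluorescence read at 530/580 nm, cut-off 550 nm. Podophyllotoxin served as positive control. IC50 is the concentration killing 50% of cells.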
(Resazurin is reduced to fluorescent resorufin, in cell work by metabolically active cells.)

Experiment [2] deals with Plasmodium falciparum. Put plainly: Antimalarial activity against chloroquine-susceptible Plasmodium falciparum 3D7 assessed as inhibition of parasite growth after 48 hrs by [3H]hypoxanthine reuptake assay. It is filed as functional, organism-based. Put shortly: as §1
The test system of the next experiment is Leishmania donovani. In words: Antileishmanial activity against Leishmania donovani MHOM/ET/ 67/HU3 amastigote infected in CD1 mouse peritoneal exudate macrophages assessed as parasite growth inhibition after 5 days by Giemsa staining. The conditions noted are these: MHOM/ET/ 67/HU3, 120 h. It is filed as functional, organism-based. Put shortly:
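Macrophages from starch-induced peritoneal exudate, harvested after 24 h, held 24 h in RPMI 1640 + 10% HIFCS at 37°C, 5% CO2. Infected with hamster-spleen-derived amastigotes at 5 parasites:1 macrophage, then 24 h later drug applied for 5 days, overlay renewed day 3. Top concentration 30 µg/mL, quadruplicates. Methanol fixation, microscopic scoring. IC50 by sigmoidal regression, mean of at least three determinations.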

Where only a bound is given, the exact number is not on record here.

In general, IC50 refers to the concentration at which inhibition is half-maximal. With `CCN(CC)Cc1cc(Nc2ccnc3cc(Cl)ccc23)ccc1O`, the IC50 is 8.61 nM in the experiment with Plasmodium falciparum [1], 90000 nM in the experiment on KB, 2.15 nM in the experiment with Plasmodium falciparum [2] and 1400 nM in the experiment with Leishmania donovani.

As to `CCN(CCN/C(=N/C(=O)c1ccccc1)Oc1ccccc1)Cc1cc(Nc2ccnc3cc(Cl)ccc23)ccc1O`, the IC50 in the experiment on Plasmodium falciparum [1] was found to be 10.1 nM; in the experiment on KB, 10200 nM; with Plasmodium falciparum [2], 6.73 nM; in the experiment on Leishmania donovani, 2860 nM.

On to `CCN(CCNC(=O)OC(C)(C)C)Cc1cc(Nc2ccnc3cc(Cl)ccc23)ccc1O`, for which the half-maximal inhibitory concentration (IC50) in the experiment with Plasmodium falciparum [1] was found to be 2.12 nM; in the experiment with KB it was 8810 nM; in the experiment on Plasmodium falciparum [2], 2.12 nM; in the experiment on Leishmania donovani, 8770 nM.

With `CCN(CCNC(=N)c1ccccc1)Cc1cc(Nc2ccnc3cc(Cl)ccc23)ccc1O`, the IC50 with Plasmodium falciparum [1] came to 290 nM; in the experiment on KB, 5340 nM; in the experiment with Plasmodium falciparum [2], 48.4 nM; with Leishmania donovani it was 7100 nM.

`Oc1ccc(Nc2ccnc3cc(Cl)ccc23)cc1CN1CCN(c2ncccn2)CC1`: the half-maximal inhibitory concentration (IC50) came to 8030 nM in the experiment on KB and 7210 nM in the experiment with Leishmania donovani.

In the case of `CCN(CCNC(=O)[C@H](C)N)Cc1cc(Nc2ccnc3cc(Cl)ccc23)ccc1O`, the IC50 worked out at 14100 nM with Plasmodium falciparum [1], 10400 nM with KB, 12.2 nM with Plasmodium falciparum [2] and 5150 nM in the experiment on Leishmania donovani.

For `CCN(CCNC(=S)Nc1ccccc1)Cc1cc(Nc2ccnc3cc(Cl)ccc23)ccc1O`, the concentration for half-maximal inhibition (IC50) in the experiment with Plasmodium falciparum [1] worked out at 6.5 nM; in the experiment with KB, 8460 nM; in the experiment with Plasmodium falciparum [2] it was 1.63 nM; in the experiment with Leishmania donovani, 2050 nM.

In the case of `Oc1ccc(Nc2ccnc3cc(Cl)ccc23)cc1CN1CCN(c2nc3ccccc3s2)CC1`, the half-inhibitory concentration (IC50) in the experiment on Plasmodium falciparum [1] turned out to be 1480 nM; in the experiment with KB it was 45200 nM; in the experiment on Plasmodium falciparum [2], 14.6 nM; in the experiment on Leishmania donovani it was 12900 nM.

Take `CCN(CCNC(=O)[C@@H](N)[C@@H](C)O)Cc1cc(Nc2ccnc3cc(Cl)ccc23)ccc1O`: the half-maximal inhibitory concentration (IC50) in the experiment with Plasmodium falciparum [1] amounted to 14100 nM; in the experiment with KB, 54400 nM; in the experiment on Plasmodium falciparum [2], 47 nM; in the experiment on Leishmania donovani it was 15300 nM.

Take `CCN(CCNC(=N)Nc1ccccc1)Cc1cc(Nc2ccnc3cc(Cl)ccc23)ccc1O`: the IC50 in the experiment with Plasmodium falciparum [1] was 12100 nM; with KB it was 9030 nM; with Plasmodium falciparum [2], 126 nM; in the experiment on Leishmania donovani, 11700 nM.

As to `CCOC(=O)N1CCN(Cc2cc(Nc3ccnc4cc(Cl)ccc34)ccc2O)CC1`, the IC50 in the experiment on Plasmodium falciparum [1] turned out to be 7.04 nM; in the experiment on KB, 11400 nM; with Plasmodium falciparum [2], 5.28 nM; in the experiment on Leishmania donovani, 14900 nM.

In the case of `CCN(CCNC(=O)Nc1ccccc1)Cc1cc(Nc2ccnc3cc(Cl)ccc23)ccc1O`, the IC50 amounted to 238 nM in the experiment on Plasmodium falciparum [1], 5330 nM in the experiment with KB, 8.22 nM with Plasmodium falciparum [2] and 1830 nM with Leishmania donovani.

Consider `Oc1ccc(Nc2ccnc3cc(Cl)ccc23)cc1CN1CCN(c2nccs2)CC1`, for which the 50% inhibitory concentration (IC50) with Plasmodium falciparum [1] stood at 0.42 nM; in the experiment on KB, 5020 nM; in the experiment on Plasmodium falciparum [2], 0.67 nM; in the experiment on Leishmania donovani, 17700 nM.

Turning to `CCN(CCN)Cc1cc(Nc2ccnc3cc(Cl)ccc23)ccc1O`, the IC50 stood at 5.47 nM in the experiment on Plasmodium falciparum [1], 25600 nM in the experiment on KB, 5.47 nM in the experiment with Plasmodium falciparum [2] and 5650 nM in the experiment on Leishmania donovani.

For `Oc1ccc(Nc2ccnc3cc(Cl)ccc23)cc1CN1CCN(c2nc3ccccc3o2)CC1`, the half-maximal inhibitory concentration (IC50) was determined as 387 nM with Plasmodium falciparum [1], 8020 nM in the experiment on KB, 1.68 nM with Plasmodium falciparum [2] and 14600 nM with Leishmania donovani.

`CCN(CCNC(=O)[C@@H](N)CC(C)C)Cc1cc(Nc2ccnc3cc(Cl)ccc23)ccc1O`: the IC50 with Plasmodium falciparum [1] amounted to 14300 nM; in the experiment with KB, 22300 nM; in the experiment with Plasmodium falciparum [2] it was 22.6 nM; in the experiment on Leishmania donovani, 4690 nM.

For `OCc1cc(Nc2ccnc3cc(Cl)ccc23)ccc1O`, the IC50 with Plasmodium falciparum [1] was 1420 nM; with KB, 198000 nM; in the experiment on Plasmodium falciparum [2], 712 nM; in the experiment with Leishmania donovani, greater than 89000 nM.

Turning to `Oc1ccc(Nc2ccnc3cc(Cl)ccc23)cc1CCl`, the half-inhibitory concentration (IC50) is 557 nM in the experiment on Plasmodium falciparum [1], 25600 nM with KB, 695 nM in the experiment on Plasmodium falciparum [2] and greater than 83500 nM in the experiment with Leishmania donovani.

In the case of `Oc1ccc(Nc2ccnc3cc(Cl)ccc23)cc1CN1CCN(c2ccccn2)CC1`, the half-maximal inhibitory concentration (IC50) in the experiment on Plasmodium falciparum [1] was determined as 1.4 nM; in the experiment on KB, 16100 nM; in the experiment on Plasmodium falciparum [2] it was 0.323 nM; in the experiment with Leishmania donovani, 6710 nM.

With `Oc1ccc(Nc2ccnc3cc(Cl)ccc23)cc1CN1CCN(c2ccccc2)CC1`, the half-inhibitory concentration (IC50) in the experiment on Plasmodium falciparum [1] is 1.8 nM; in the experiment with KB, 8630 nM; in the experiment with Plasmodium falciparum [2] it was 3.52 nM; in the experiment with Leishmania donovani it was 9680 nM.

Regarding `Oc1ccc(Nc2ccnc3cc(Cl)ccc23)cc1CN1CCN(c2nc3ccccc3[nH]2)CC1`, the concentration for half-maximal inhibition (IC50) in the experiment on Plasmodium falciparum [1] is 1.54 nM; in the experiment on KB it was 2440 nM; in the experiment with Plasmodium falciparum [2], 3.08 nM; in the experiment with Leishmania donovani it was 1870 nM.

As for `Oc1ccc(Nc2ccnc3cc(Cl)ccc23)cc1CN1CCN(c2cccs2)CC1`, the IC50 in the experiment with KB was 50400 nM; in the experiment on Plasmodium falciparum [2], 2.22 nM; in the experiment on Leishmania donovani, 9140 nM.

As for `Oc1ccc(Nc2ccnc3cc(Cl)ccc23)cc1CN1CCNCC1`, the 50% inhibitory concentration (IC50) in the experiment on Plasmodium falciparum [1] stood at 225 nM; in the experiment on KB, 11800 nM; in the experiment with Plasmodium falciparum [2], 18.8 nM; in the experiment on Leishmania donovani it was 2290 nM.

On to `C[C@H]1[C@H](OC(=O)CCC(=O)O)O[C@@H]2O[C@@]3(C)CC[C@H]4[C@H](C)CC[C@@H]1[C@@]24OO3` [ARTESUNATE], for which the 50% inhibitory concentration (IC50) with Plasmodium falciparum [1] came to 2.46 nM.
